Measured values as given in ChEMBL document CHEMBL1152940 (Bioorg Med Chem, 2009).
One block for each compound: values may come before it.

What was measured:
[1] = molecular target: D(2) dopamine receptor (Rattus norvegicus) (UniProt P61169); experiment: Agonist activity at rat dopamine D2short receptor expressed in CHO-K1 cells assessed as stimulation of [35S]GTPgammaS binding by liquid scintillation counting relative to dopamine; format: functional, cell-based
Procedure, shortened: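 Membranes from CHO-K1 cells stably expressing the receptor were prepared by sonication in Tris buffer (pH 7.4, with NaCl, KCl, MgCl2 and EDTA). They were incubated with 0.2 nM [35S]GTPγS, 10 µM GDP and a compound concentration series for 90 min at 25 °C. Samples were filtered on GF/B and washed with ice-cold phosphate buffer before scintillation counting. Curves were fitted by non-linear regression. Means ± SEM come from ≥2 independent experiments, each in duplicate.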

D(2) dopamine receptor [2] = molecular target: T1, D(2) dopamine receptor (Rattus norvegicus, UniProt P61169); experiment: Displacement of [3H]raclopride from rat dopamine D2short receptor expressed in CHO-K1 cells by liquid scintillation counting; format: cell-based
D(2) dopamine receptor [3] = molecular target: T1, D(2) dopamine receptor; experiment: Agonist activity at rat dopamine D2short receptor expressed in CHO-K1 cells assessed as stimulation of [35S]GTPgammaS binding by liquid scintillation counting; format: functional, cell-based
D(1A) dopamine receptor = D(1A) dopamine receptor (Homo sapiens, UniProt P21728); experiment: Displacement of [3H]SCH23390 from dopamine D1 receptor expressed in Ltk deficient fibroblast cells by liquid scintillation counting; format: cell-based
[4] = Selectivity index, ratio of Ki for dopamine D1 receptor to Ki for rat dopamine D2short receptor

Sequence of D(1A) dopamine receptor (P21728 whole entry): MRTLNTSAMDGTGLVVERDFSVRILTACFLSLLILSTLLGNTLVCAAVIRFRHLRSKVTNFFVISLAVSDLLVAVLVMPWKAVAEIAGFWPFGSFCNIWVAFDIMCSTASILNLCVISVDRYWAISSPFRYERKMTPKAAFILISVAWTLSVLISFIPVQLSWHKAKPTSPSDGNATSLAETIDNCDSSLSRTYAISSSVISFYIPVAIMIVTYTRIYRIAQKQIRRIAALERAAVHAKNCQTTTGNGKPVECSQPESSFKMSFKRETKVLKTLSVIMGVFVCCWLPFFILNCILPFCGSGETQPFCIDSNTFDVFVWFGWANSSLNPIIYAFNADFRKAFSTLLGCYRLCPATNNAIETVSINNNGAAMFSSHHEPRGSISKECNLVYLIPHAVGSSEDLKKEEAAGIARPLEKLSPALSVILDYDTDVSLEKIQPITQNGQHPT
T1 sequence (P61169 whole entry): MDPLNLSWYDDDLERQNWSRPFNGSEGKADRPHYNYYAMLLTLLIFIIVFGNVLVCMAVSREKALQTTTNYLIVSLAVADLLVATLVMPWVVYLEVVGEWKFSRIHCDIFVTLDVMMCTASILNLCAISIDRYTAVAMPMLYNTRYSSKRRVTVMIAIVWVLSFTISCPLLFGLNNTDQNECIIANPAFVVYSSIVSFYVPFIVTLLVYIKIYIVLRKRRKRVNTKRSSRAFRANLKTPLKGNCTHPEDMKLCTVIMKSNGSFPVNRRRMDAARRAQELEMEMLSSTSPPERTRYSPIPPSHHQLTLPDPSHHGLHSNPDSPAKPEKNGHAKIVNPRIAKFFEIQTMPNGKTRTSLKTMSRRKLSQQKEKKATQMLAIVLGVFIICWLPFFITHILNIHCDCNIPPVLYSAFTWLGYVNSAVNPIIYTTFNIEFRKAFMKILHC
Sequence of D(2) dopamine receptor (Rattus norvegicus) (P61169 whole entry): as above

SMILES: CCN1CCc2cc(C)cc3c2[C@H]1Cc1ccc(O)c(O)c1-3
Efficacy [1]: 112% | Ki (D(2) dopamine receptor [2]): 115 nM | EC50 (D(2) dopamine receptor [3]): 480 nM | Ki (D(1A) dopamine receptor): 1340 nM | Ratio Ki [4]: 12

SMILES: CCN1CCc2cc(-c3ccc(O)cc3)cc3c2[C@H]1Cc1ccc(O)c(O)c1-3
Efficacy [1]: 112% | Ki (D(2) dopamine receptor [2]): 1.5 nM | EC50 (D(2) dopamine receptor [3]): 8.7 nM | Ki (D(1A) dopamine receptor): 124 nM | Ratio Ki [4]: 83

Efficacy [1]: 58%
SMILES: CN1CCc2cccc3c2[C@H]1Cc1ccc(O)c(O)c1-3

SMILES: CCCN1CCc2cc(-c3ccc(O)cc3)cc3c2[C@H]1Cc1ccc(O)c(O)c1-3
Efficacy [1]: 99% | Ki (D(2) dopamine receptor [2]): 2 nM | EC50 (D(2) dopamine receptor [3]): 12 nM | Ki (D(1A) dopamine receptor): 94 nM | Ratio Ki [4]: 47

SMILES: CCN1CCc2cc(-c3ccccc3)cc3c2[C@H]1Cc1ccc(O)c(O)c1-3
Efficacy [1]: 72% | Ki (D(2) dopamine receptor [2]): 14 nM | EC50 (D(2) dopamine receptor [3]): 51 nM | Ki (D(1A) dopamine receptor): 31 nM | Ratio Ki [4]: 2.2

SMILES: Cc1cc2c3c(c1)-c1c(ccc(O)c1O)C[C@H]3N(C)CC2
EC50 (D(2) dopamine receptor [3]): 43 nM

SMILES: CN1CCc2cc(-c3ccccc3)cc3c2[C@H]1Cc1ccc(O)c(O)c1-3
EC50 (D(2) dopamine receptor [3]): 23 nM | Ki (D(1A) dopamine receptor): 88 nM | Ratio Ki [4]: 7.5

SMILES: CN1CCc2cc(-c3ccc(O)cc3)cc3c2[C@H]1Cc1ccc(O)c(O)c1-3
EC50 (D(2) dopamine receptor [3]): 8.5 nM | Ki (D(1A) dopamine receptor): 755 nM | Ratio Ki [4]: 182

SMILES: CCCN1CCc2cc(-c3ccccc3)cc3c2[C@H]1Cc1ccc(O)c(O)c1-3
Efficacy [1]: 100% | Ki (D(2) dopamine receptor [2]): 192 nM | EC50 (D(2) dopamine receptor [3]): 577 nM | Ki (D(1A) dopamine receptor): 669 nM | Ratio Ki [4]: 3.5

SMILES: CCCN1CCc2cc(C)cc3c2[C@H]1Cc1ccc(O)c(O)c1-3
Efficacy [1]: 65% | Ki (D(2) dopamine receptor [2]): 9.2 nM | EC50 (D(2) dopamine receptor [3]): 40 nM | Ki (D(1A) dopamine receptor): 278 nM | Ratio Ki [4]: 30
